Data set [1] concerns the target T1, Aldo-keto reductase family 1 member C3 (Homo sapiens, UniProt P42330).
T1 sequence (P42330 whole entry): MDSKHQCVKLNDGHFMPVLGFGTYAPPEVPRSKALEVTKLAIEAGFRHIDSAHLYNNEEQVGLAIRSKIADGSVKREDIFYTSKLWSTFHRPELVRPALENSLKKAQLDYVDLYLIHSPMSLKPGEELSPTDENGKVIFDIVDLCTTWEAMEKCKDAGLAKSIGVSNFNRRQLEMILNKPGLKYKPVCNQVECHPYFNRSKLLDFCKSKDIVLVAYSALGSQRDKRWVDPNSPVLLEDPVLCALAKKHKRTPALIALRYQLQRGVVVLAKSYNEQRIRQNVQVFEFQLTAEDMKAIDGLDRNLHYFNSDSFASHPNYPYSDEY
Put plainly: Inhibition of recombinant N-terminal GST-tagged human AKR1C3 expressed in Escherichia coli BL21 (DE) Codon Plus RP cells using S-tetralol as substrate in presence of NADP+ by fluorimetric analysis.

In data set [2] the target is T2, COX1 (prostaglandin G/H synthase 1) (Ovis aries, UniProt P05979).
T2 sequence (P05979 whole entry): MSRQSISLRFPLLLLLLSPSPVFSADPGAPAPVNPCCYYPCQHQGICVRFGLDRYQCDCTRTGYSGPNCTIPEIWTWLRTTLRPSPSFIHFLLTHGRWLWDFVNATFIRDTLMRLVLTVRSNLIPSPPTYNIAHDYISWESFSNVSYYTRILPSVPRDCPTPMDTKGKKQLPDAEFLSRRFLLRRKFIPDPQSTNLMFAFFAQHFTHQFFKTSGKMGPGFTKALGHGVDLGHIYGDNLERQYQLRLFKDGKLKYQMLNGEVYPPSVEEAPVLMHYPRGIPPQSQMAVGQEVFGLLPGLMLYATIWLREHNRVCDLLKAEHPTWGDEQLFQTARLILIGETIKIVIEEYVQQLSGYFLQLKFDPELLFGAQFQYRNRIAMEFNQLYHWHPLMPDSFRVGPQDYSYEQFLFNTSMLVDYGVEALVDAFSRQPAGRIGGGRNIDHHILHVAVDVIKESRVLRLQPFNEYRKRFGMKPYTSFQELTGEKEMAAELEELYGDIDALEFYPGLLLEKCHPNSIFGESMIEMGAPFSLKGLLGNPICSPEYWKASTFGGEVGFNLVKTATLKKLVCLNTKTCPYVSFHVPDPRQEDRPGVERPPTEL
In words: Inhibition of ovine COX1 assessed as reduction in PGF2alpha production at 100 uM by ELISA. The following applies: sheep, ovine COX1 enzyme. A digest of the protocol:
(§1)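 Ovine COX1 or human COX2 reaction in a commercial inhibitor screening kit. PGH2 formed is reduced with SnCl2 to PGF2α, which is quantified by enzyme immunoassay (absorbance). Single-point inhibition at 100 µM given as % ± SE. IC50 by linear regression. Mean ± SE of at least three experiments.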

Data set [3] concerns the target Prostaglandin G/H synthase 2 (Homo sapiens) (UniProt P35354). In words: Inhibition of human COX2 assessed as reduction in PGF2alpha production at 100 uM by ELISA. The following applies: human COX2 enzyme. A general note: ELISA stands for enzyme-linked immunosorbent assay.
Data set [4] addresses T3, Aldo-keto reductase family 1 member C2 (Homo sapiens, UniProt P52895).
T3 sequence (P52895 whole entry): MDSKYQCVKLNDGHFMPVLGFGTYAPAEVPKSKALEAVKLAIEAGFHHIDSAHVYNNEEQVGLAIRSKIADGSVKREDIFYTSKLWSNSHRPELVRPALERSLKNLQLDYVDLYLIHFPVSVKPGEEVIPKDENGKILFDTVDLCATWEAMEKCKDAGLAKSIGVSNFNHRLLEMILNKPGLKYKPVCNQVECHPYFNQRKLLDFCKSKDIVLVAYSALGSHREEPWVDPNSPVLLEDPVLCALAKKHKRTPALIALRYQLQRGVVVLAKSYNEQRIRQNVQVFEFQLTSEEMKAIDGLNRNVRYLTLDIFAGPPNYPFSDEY
Put plainly: Inhibition of recombinant N-terminal GST-tagged human AKR1C2 expressed in Escherichia coli BL21 (DE) Codon Plus RP cells using S-tetralol as substrate in presence of NADP+ by fluorimetric analysis. In outline:
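GST-tagged AKR1C2 purified on glutathione sepharose with thrombin cleavage. Percent inhibition from initial velocities versus solvent controls. IC50 as means of two experiments, each in triplicate.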

In data set [5] the test system is CWR22R. In words: Antiproliferative activity against human 22Rv1 cells after 72 hrs by sulforhodamine B colorimetric assay. In kind it is functional, cell-based. The following applies: 22Rv1, 72 h. (In SRB staining, fixed cells bind dye roughly in proportion to their protein.)
The target in data set [6] is T4, Prostaglandin G/H synthase 1 (Ovis aries, UniProt P05979).
T4 sequence (P05979 whole entry): T2 sequence (P05979 whole entry)
In words: Inhibition of ovine COX1 assessed as reduction in PGF2alpha production by ELISA. In outline: as §1

Data set [7] has as its system CWR22R. In words: Synergistic antiproliferative activity against human 22Rv1 cells assessed as reduction in cell viability at 20 uM after 72 hrs in presence of abiraterone by sulforhodamine B colorimetric proliferation assay. In kind it is functional.
Data set [8] concerns CWR22R. In words: Synergistic antiproliferative activity against human 22Rv1 cells assessed as reduction in cell viability at 20 uM after 72 hrs in presence of enzalutamide by sulforhodamine B colorimetric proliferation assay. In kind it is functional.
Data set [9] deals with CWR22R. In words: Antiproliferative activity against human 22Rv1 cells assessed as inhibition of cell proliferation at 100 uM after 72 hrs by sulforhodamine B colorimetric assay. In kind it is functional. The following applies: 22Rv1, 72 h.
In data set [10] the test system is CWR22R. In words: Reduction in PSA expression level in human 22Rv1 cells by Western blot analysis. In kind it is functional, cell-based. A digest of the protocol:
(§2)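 22RV1 treated for 72 h at three concentrations. Viable cells lysed in RIPA buffer with protease inhibitors, protein measured by Bradford, 20 µg run on SDS-PAGE and transferred to nitrocellulose. Probed overnight at 4 °C with goat polyclonal anti-PSA (1:500), β-actin as reference, HRP secondary, ECL detection; Ponceau staining as loading check.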

For data set [11], the target named is T5, Aldo-keto reductase family 1 member C3 (Homo sapiens) (UniProt P42330).
T5 sequence (whole entry): T1 sequence (P42330 whole entry)
In words: Inhibition of AKR1C3-mediated testosterone production in human 22Rv1 cells preincubated for 1 hr followed by androstenedione addition and measured after 24 hrs by ELISA. In kind it is cell-based. In outline: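 22RV1 at 30,000 cells/well in RPMI with 10% charcoal-stripped serum, 37 °C, 5% CO2, 24 h. Inhibitor added at 4 concentrations for 1 h, then androstenedione 28 nM; further 24 h. Testosterone in supernatant quantified by ELISA. Means of two separate experiments, each in triplicate.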

The subject of data set [12] is CWR22R. In words: Potency index, ratio of IC50 for flufenamic acid to IC50 for test compound for antiproliferative activity against human 22Rv1 cells after 72 hrs by sulforhodamine B colorimetric assay. In kind it is functional.
Data set [13] has as its system CWR22R. Put plainly: Reduction in PSA expression level in human 22Rv1 cells at 1 to 30 uM by Western blot analysis. In kind it is functional, cell-based. A digest of the protocol: as §2
Background: In western blotting, separated proteins are transferred to a membrane and probed.

Activity calls are given as the source filed them. The rule behind the calls is not given here.

Sequence of Prostaglandin G/H synthase 2 (Homo sapiens) (P35354 whole entry, looked up): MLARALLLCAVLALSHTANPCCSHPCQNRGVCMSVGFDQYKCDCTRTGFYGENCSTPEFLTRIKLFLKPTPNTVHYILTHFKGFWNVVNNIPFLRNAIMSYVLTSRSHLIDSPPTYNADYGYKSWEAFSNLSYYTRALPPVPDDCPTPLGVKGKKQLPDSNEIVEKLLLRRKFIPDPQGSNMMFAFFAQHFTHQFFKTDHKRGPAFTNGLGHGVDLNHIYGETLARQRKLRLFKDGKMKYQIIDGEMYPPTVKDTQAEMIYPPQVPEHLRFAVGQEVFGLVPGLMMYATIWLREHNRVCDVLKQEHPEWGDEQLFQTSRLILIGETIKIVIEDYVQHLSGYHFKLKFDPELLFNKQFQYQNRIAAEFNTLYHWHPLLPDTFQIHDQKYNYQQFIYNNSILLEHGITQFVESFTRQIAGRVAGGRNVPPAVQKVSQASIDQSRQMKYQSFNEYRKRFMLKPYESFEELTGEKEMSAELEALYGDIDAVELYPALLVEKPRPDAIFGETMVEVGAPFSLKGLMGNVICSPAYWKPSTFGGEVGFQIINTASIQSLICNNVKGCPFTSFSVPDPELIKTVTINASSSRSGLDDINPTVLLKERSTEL

One may read the IC50 as the concentration needed to halve the response being measured. A word on the inhibition: it is the share of the control response that was lost under treatment. Consider `Oc1noc2cccc(Nc3cccc(S(F)(F)(F)(F)F)c3)c12`, for which the IC50 is 310 nM in [1], 4.29 µM in data set [4], 64.9 µM with CWR22R [5] and more than 100 µM in data set [6]. Moreover, the inhibition at 100 µM in [2] is 0%; in data set [3], 4.3%.
Consider `Oc1noc2cccc(Nc3cccc(C(F)(F)F)c3)c12`, for which the IC50 was 550 nM in data set [1], 4.38 µM in data set [4], 64.8 µM with CWR22R [5] and more than 100 µM in [6]. Moreover, the figures for the inhibition at 100 µM in [2] and in [3] were 29% and 13%, respectively.
Regarding `Oc1noc2cccc(Nc3cc(C(F)(F)F)cc(C(F)(F)F)c3)c12`, the inhibition at 100 µM was determined as 2.1% in data set [2] and 0% in data set [3]. In addition, the Activity in the data set on CWR22R [7] and in the data set on CWR22R [8] was 10 - 25% in each case. The IC50 in data set [4] is 119 µM; in [6] it was more than 100 µM.
Turning to `O=[N+]([O-])c1cccc(Nc2cccc3onc(O)c23)c1`, the IC50 in data set [1] was 1410 nM; in data set [4], 5.7 µM; in the data set with CWR22R [5] it was more than 100 µM; in data set [6] it was more than 100 µM. The inhibition at 100 µM in data set [2] is 0%; in data set [3], 0.37%; in the data set with CWR22R [9] it was 31.1%.
With `O=C(Nc1cccc(C(F)(F)F)c1)c1c(O)nnn1Cc1ccc(OC(F)(F)F)cc1`, the concentration for half-maximal inhibition (IC50) in [1] was 190 nM; in data set [4] it was 54.9 µM; with CWR22R [5] it was 31.3 µM; in data set [6] it was more than 100 µM. The inhibition at 100 µM in data set [2] and in data set [3] was 0% each time. The Activity was 10 - 25% in the data set on CWR22R [7], 10 - 25% with CWR22R [8] and “Dose-dependent effect” with CWR22R [10]. The inhibition result in data set [11] was “Dose-dependent effect”. Further, in the data set with CWR22R [12], the “Ratio IC50” value is listed as “>=4”.
For `COc1ccc(Cn2nnc(O)c2C(=O)Nc2cccc(C(F)(F)F)c2)cc1`, the outcome in the data set on CWR22R [13] was inactive.
For the compound `Oc1noc2ccc(Nc3cccc(C(F)(F)F)c3)cc12`, the IC50 in data set [1] was 3480 nM; in [4], 66.9 µM; in the data set on CWR22R [5] it was 74.8 µM; in [6] it was more than 100 µM. The inhibition at 100 µM stood at 29% in data set [2] and 0% in data set [3].
As to `COc1ccc(Cn2nnc(O)c2C(=O)Nc2cccc(C(F)(F)F)c2)cc1OC`, the IC50 in data set [1] is 400 nM; in data set [4], 108 µM; in the data set on CWR22R [5], 59.2 µM; in [6], more than 100 µM. Also, the values for the inhibition at 100 µM in [2] and in [3] were 0% and 0.87%, respectively. In the data set on CWR22R [10], the Activity result is “Dose-dependent effect”.

The values are drawn from ChEMBL document CHEMBL4229374 (Eur J Med Chem, 2018).
